# Active and inactive are the calls of the source. No cut-off for these calls is given here.
# Legend:
# HT-29 [1] = assay: Antiproliferative activity against human HT-29 cells assessed as inhibition of cell growth incubated for 72 hrs by MTT assay; type: functional; conditions: for CC50: HT-29, 72 h
# Method in brief: (§1)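 MTT viability assay after 72 h exposure to compound over 0–24 μM, 24 μM being the highest concentration. […] Data are means ± SD of duplicate experiments, five replicates each.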
# [2] = Selectivity index, ratio of CC50 for human HFF1 cells to CC50 for human PTJ86i cells; type: toxicity; conditions: HFF1 cells and PTJ86i cells
# BXPC-3 [3] = assay: Antiproliferative activity against human BxPC3 cells assessed as inhibition of cell growth at 75 uM incubated for 72 hrs by MTT assay relative to control; type: functional; conditions: BXPC-3, 72 h
# Homo sapiens [4] = species: Homo sapiens; assay: Antiproliferative activity against human PTJ86i cells assessed as inhibition of cell growth incubated for 72 hrs by MTT assay; type: functional; method in brief: as §1
# SW480 [5] = assay: Antiproliferative activity against human SW480 cells assessed as inhibition of cell growth at 75 uM incubated for 72 hrs by MTT assay relative to control; type: functional; conditions: SW480, 72 h
# [6] = target: T1, Peroxisome proliferator-activated receptor gamma (Homo sapiens) (UniProt P37231); assay: Effect on GAL4-tagged human PPARgamma LBD expressed in human HepG2 cells incubated for 20 to 22 hrs by luciferase reporter gene assay; type: cell-based
# T1 sequence (whole entry): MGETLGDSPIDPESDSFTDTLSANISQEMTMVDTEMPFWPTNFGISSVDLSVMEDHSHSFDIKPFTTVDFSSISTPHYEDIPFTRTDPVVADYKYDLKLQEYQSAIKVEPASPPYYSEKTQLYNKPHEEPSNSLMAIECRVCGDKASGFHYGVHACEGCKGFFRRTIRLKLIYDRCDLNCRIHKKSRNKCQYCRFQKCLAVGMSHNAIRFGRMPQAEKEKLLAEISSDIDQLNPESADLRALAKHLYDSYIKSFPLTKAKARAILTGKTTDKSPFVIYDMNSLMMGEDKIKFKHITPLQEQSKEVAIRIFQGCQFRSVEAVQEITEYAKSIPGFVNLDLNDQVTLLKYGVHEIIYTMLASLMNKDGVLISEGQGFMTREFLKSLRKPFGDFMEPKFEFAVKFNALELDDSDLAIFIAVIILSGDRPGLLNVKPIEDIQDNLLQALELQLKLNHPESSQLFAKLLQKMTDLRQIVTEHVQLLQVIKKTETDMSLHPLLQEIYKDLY
# Capan-2 [7] = assay: Antiproliferative activity against human Capan2 cells assessed as inhibition of cell growth incubated for 72 hrs by MTT assay; type: functional; conditions: for CC50: Capan-2, 72 h; method in brief: as §1
# ASPC1 [8] = assay: Antiproliferative activity against human AsPC1 cells assessed as inhibition of cell growth incubated for 72 hrs by MTT assay; type: functional; conditions: for CC50: ASPC1, 72 h; method in brief: as §1
# [9] = target: T2, Peroxisome proliferator-activated receptor alpha (Homo sapiens, UniProt Q07869); assay: Antagonist activity at GAL4-tagged human PPARalpha LBD expressed in human HepG2 cells assessed as inhibition of Wy14,643-induced receptor transactivation incubated for 20 to 22 hrs by luciferase reporter gene assay; type: cell-based
# T2 sequence (Q07869 whole entry): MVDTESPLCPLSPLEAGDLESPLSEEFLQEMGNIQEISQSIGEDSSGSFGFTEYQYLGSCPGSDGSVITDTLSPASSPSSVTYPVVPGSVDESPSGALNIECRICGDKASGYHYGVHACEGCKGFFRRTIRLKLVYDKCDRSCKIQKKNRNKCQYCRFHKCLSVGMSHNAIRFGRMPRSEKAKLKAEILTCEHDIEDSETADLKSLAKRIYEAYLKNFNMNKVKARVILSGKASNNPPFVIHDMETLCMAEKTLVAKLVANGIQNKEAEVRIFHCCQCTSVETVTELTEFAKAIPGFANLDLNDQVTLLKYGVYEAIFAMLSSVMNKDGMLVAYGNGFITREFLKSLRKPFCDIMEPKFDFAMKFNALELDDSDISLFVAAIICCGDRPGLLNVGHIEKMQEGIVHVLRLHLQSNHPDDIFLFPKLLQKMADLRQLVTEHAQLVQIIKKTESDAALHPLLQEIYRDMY
# ASPC1 [10] = assay: Antiproliferative activity against human AsPC1 cells assessed as inhibition of cell growth at 75 uM incubated for 72 hrs by MTT assay relative to control; type: functional; conditions: ASPC1, 72 h
# Homo sapiens [11] = species: Homo sapiens; assay: Antiproliferative activity against human PTJ64i cells assessed as inhibition of cell growth incubated for 72 hrs by MTT assay; type: functional; method in brief: as §1
# Capan-2 [12] = assay: Antiproliferative activity against human Capan2 cells assessed as inhibition of cell growth at 75 uM incubated for 72 hrs by MTT assay relative to control; type: functional; conditions: Capan-2, 72 h
# SW480 [13] = assay: Antiproliferative activity against human SW480 cells assessed as inhibition of cell growth incubated for 72 hrs by MTT assay; type: functional; conditions: for CC50: SW480, 72 h; method in brief: as §1
# [14] = Selectivity index, ratio of CC50 for human HFF1 cells to CC50 for human PTJ64i cells; type: toxicity; conditions: HFF1 cells and PTJ64i cells
# A498 [15] = assay: Antiproliferative activity against human A498 cells assessed as inhibition of cell growth incubated for 72 hrs by MTT assay; type: functional; conditions: for CC50: A498, 72 h; method in brief: as §1
# A498 [16] = assay: Antiproliferative activity against human A498 cells assessed as inhibition of cell growth at 75 uM incubated for 72 hrs by MTT assay relative to control; type: functional; conditions: A498, 72 h
# [17] = (§2) Antiproliferative activity against human PTJ86i cells assessed as inhibition of cell growth at 75 uM incubated for 72 hrs by MTT assay relative to control; type: functional
# HT-29 [18] = assay: Antiproliferative activity against human HT-29 cells assessed as inhibition of cell growth at 75 uM incubated for 72 hrs by MTT assay relative to control; type: functional; conditions: HT-29, 72 h
# HFF-1 = assay: Cytotoxicity against human HFF1 cells assessed as reduction in cell viability incubated for 72 hrs by MTT assay; type: cell-based; conditions: hff-1, 72 h; method in brief: as §1
# BXPC-3 [19] = assay: Antiproliferative activity against human BxPC3 cells assessed as inhibition of cell growth incubated for 72 hrs by MTT assay; type: functional; conditions: for CC50: BXPC-3, 72 h; method in brief: as §1
# HepG2 = assay: Cytotoxicity against human HepG2 cells at >5 uM; type: cell-based
# [20] = target: T1, Peroxisome proliferator-activated receptor gamma (Homo sapiens); assay: Agonist activity at GAL4-tagged human PPARgamma LBD expressed in human HepG2 cells incubated for 20 to 22 hrs by luciferase reporter gene assay; type: cell-based
# [21] = target: T3, Peroxisome proliferator-activated receptor gamma (Homo sapiens, UniProt P37231); assay: Antagonist activity at GAL4-tagged human PPARgamma LBD expressed in human HepG2 cells assessed as inhibition of Rosiglitazone-induced receptor transactivation incubated for 20 to 22 hrs by luciferase reporter gene assay
# T3 sequence (P37231 whole entry): T1 sequence (whole entry)
# Homo sapiens [22] = species: Homo sapiens; assay: Antiproliferative activity against human PTJ64i cells assessed as inhibition of cell growth at 75 uM incubated for 72 hrs by MTT assay relative to control; type: functional
# Homo sapiens [23] = species: Homo sapiens; assay: as §2; type: functional
smiles,measurement,setting,value
CC(C)(Oc1ccc(CCOc2ccc(/N=N/c3ccccc3)cc2)cc1)C(=O)NS(=O)(=O)c1ccc([N+](=O)[O-])cc1,inhibition,HT-29 [1],Dose-dependent effect
same,CC50,HT-29 [1],> 24 µM
same,selectivity ratio,[2],> 8.63
same,inhibition at 75 µM,BXPC-3 [3],41 to 92%
same,inhibition,Homo sapiens [4],Dose-dependent effect
same,inhibition at 75 µM,SW480 [5],52 to 98%
same,Activity,[6],inactive
same,inhibition,Capan-2 [7],Dose-dependent effect
same,CC50,Capan-2 [7],> 24 µM
same,inhibition,ASPC1 [8],Dose-dependent effect
same,CC50,ASPC1 [8],> 24 µM
same,IC50,[9],1.1 µM
same,inhibition at 75 µM,ASPC1 [10],41 to 92%
same,inhibition,Homo sapiens [11],Dose-dependent effect
same,inhibition at 75 µM,Capan-2 [12],41 to 92%
same,inhibition,SW480 [13],Dose-dependent effect
same,CC50,SW480 [13],> 24 µM
same,selectivity ratio,[14],> 8.3
same,inhibition,A498 [15],Dose-dependent effect
same,CC50,A498 [15],> 24 µM
same,inhibition at 75 µM,A498 [16],51 to 71%
same,inhibition at 75 µM,[17],84 to 98%
same,inhibition at 75 µM,HT-29 [18],52 to 98%
same,CC50,HFF-1,> 24 µM
same,inhibition,BXPC-3 [19],Dose-dependent effect
same,CC50,BXPC-3 [19],17 µM
CC(C)(Oc1ccc(CCOc2ccc(/N=N/c3ccccc3)cc2)cc1)C(=O)NS(=O)(=O)c1ccc(Cl)cc1,inhibition,HT-29 [1],Dose-dependent effect
same,CC50,HT-29 [1],> 24 µM
same,selectivity ratio,[2],> 6.63
same,inhibition at 75 µM,BXPC-3 [3],41 to 92%
same,inhibition,Homo sapiens [4],Dose-dependent effect
same,inhibition at 75 µM,SW480 [5],52 to 98%
same,Activity,[6],inactive
same,inhibition,Capan-2 [7],Dose-dependent effect
same,CC50,Capan-2 [7],> 24 µM
same,inhibition,ASPC1 [8],Dose-dependent effect
same,CC50,ASPC1 [8],> 24 µM
same,IC50,[9],0.21 µM
same,inhibition at 75 µM,ASPC1 [10],41 to 92%
same,inhibition,Homo sapiens [11],Dose-dependent effect
same,inhibition at 75 µM,Capan-2 [12],41 to 92%
same,inhibition,SW480 [13],Dose-dependent effect
same,CC50,SW480 [13],> 24 µM
same,selectivity ratio,[14],> 6.35
same,inhibition,A498 [15],Dose-dependent effect
same,CC50,A498 [15],> 24 µM
same,inhibition at 75 µM,A498 [16],51 to 71%
same,inhibition at 75 µM,[17],84 to 98%
same,inhibition at 75 µM,HT-29 [18],52 to 98%
same,CC50,HFF-1,> 24 µM
same,inhibition,BXPC-3 [19],Dose-dependent effect
same,CC50,BXPC-3 [19],> 24 µM
CC(C)(Oc1ccc(CCOc2ccc(NC(=O)c3ccccc3)cc2)cc1)C(=O)NS(=O)(=O)c1ccccc1,inhibition,HT-29 [1],Dose-dependent effect
same,CC50,HT-29 [1],7 µM
same,selectivity ratio,[2],> 11.3
same,inhibition at 75 µM,BXPC-3 [3],41 to 92%
same,inhibition,Homo sapiens [4],Dose-dependent effect
same,inhibition at 75 µM,SW480 [5],52 to 98%
same,Activity,[6],inactive
same,inhibition,Capan-2 [7],Dose-dependent effect
same,CC50,Capan-2 [7],7 µM
same,inhibition,ASPC1 [8],Dose-dependent effect
same,CC50,ASPC1 [8],7 µM
same,IC50,[9],0.24 µM
same,inhibition at 75 µM,ASPC1 [10],41 to 92%
same,inhibition,Homo sapiens [11],Dose-dependent effect
same,inhibition at 75 µM,Capan-2 [12],41 to 92%
same,inhibition,SW480 [13],Dose-dependent effect
same,CC50,SW480 [13],7 µM
same,selectivity ratio,[14],> 9.45
same,inhibition,A498 [15],Dose-dependent effect
same,CC50,A498 [15],4.6 µM
same,inhibition at 75 µM,A498 [16],51 to 71%
same,inhibition at 75 µM,[17],84 to 98%
same,inhibition at 75 µM,HT-29 [18],52 to 98%
same,CC50,HFF-1,> 24 µM
same,inhibition,BXPC-3 [19],Dose-dependent effect
same,CC50,BXPC-3 [19],7 µM
CC(C)(Oc1ccc(CCOc2ccc(NC(=O)c3ccccc3)cc2)cc1)C(=O)NCc1ccccc1,Activity,[6],inactive
same,IC50,[9],12.1 µM
CC(C)(Oc1ccc(CCOc2ccc(NC(=O)c3ccccc3)cc2)cc1)C(=O)Nc1ccccc1,Activity,[6],inactive
same,IC50,[9],12.3 µM
CCC(=O)NC[C@H](Cc1ccc(OCCc2nc(-c3ccccc3)oc2C)cc1)N/C(C)=C\C(=O)c1ccc(C(F)(F)F)cc1,inhibition at 75 µM,[17],85 to 92%
CC(C)(Oc1ccc(CCOc2ccc(NC(=O)Nc3ccccc3)cc2)cc1)C(=O)NCc1ccccc1,Activity,[6],inactive
same,IC50,[9],10.3 µM
CC(C)(Oc1ccc(CCOc2ccc(NC(=O)Nc3ccccc3)cc2)cc1)C(=O)Nc1ccccc1,Activity,[6],inactive
same,IC50,[9],6.1 µM
CC(C)(Oc1ccc(CCOc2ccc(/N=N/c3ccccc3)cc2)cc1)C(=O)NS(C)(=O)=O,Activity,HepG2,Toxic
same,Activity,[20],inactive
CC(C)(Oc1ccc(CCOc2ccc(NC(=O)Nc3ccccc3)cc2)cc1)C(N)=O,Activity,[6],inactive
same,IC50,[9],3.32 µM
CC(C)(Oc1ccc(CCOc2ccc(NC(=O)c3ccccc3)cc2)cc1)C(N)=O,Activity,[6],inactive
same,IC50,[9],7 µM
CC(C)(Oc1ccc(CCOc2ccc(/N=N/c3ccccc3)cc2)cc1)C(=O)NS(=O)(=O)c1ccccc1,IC50,[21],14 µM
same,Imax,[6],87%
same,IC50,[9],1.2 µM
same,Activity,HepG2,Toxic
CC(C)(Oc1ccc(CCOc2ccc(/N=N/c3ccccc3)cc2)cc1)C(=O)NS(=O)(=O)c1ccc(NC(=O)Cc2ccccc2)cc1,Activity,[6],inactive
same,IC50,[9],3.2 µM
CC(C)(CCCOc1ccc(/C=C/c2ccccc2)cc1)C(=O)NS(C)(=O)=O,Activity,HepG2,Toxic
same,Activity,[20],inactive
CC(C)(CCCOc1ccc(/C=C/c2ccccc2)cc1)C(=O)NS(=O)(=O)c1ccccc1,Activity,HepG2,Toxic
same,Activity,[20],inactive
Cc1cccc(Nc2cc(Cl)nc(SCC(=O)O)n2)c1C,inhibition,Homo sapiens [22],inactive
same,inhibition,Homo sapiens [23],inactive
CC(C)(Oc1ccc(CCOc2ccc(NC(=O)Nc3ccccc3)cc2)cc1)C(=O)NS(=O)(=O)c1ccccc1,Activity,[6],inactive
same,IC50,[9],1.52 µM
CC(C)(Oc1ccc(CCOc2ccc(/N=N/c3ccccc3)cc2)cc1)C(=O)Nc1ccccc1,Activity,[6],inactive
CCCCNC(=O)C(C)(C)Oc1ccc(CCOc2ccc(NC(=O)c3ccccc3)cc2)cc1,Activity,[6],inactive

# From ChEMBL document CHEMBL4613275, “Sulfonimide and Amide Derivatives as Novel PPARα Antagonists: Synthesis, Antiproliferative Activity, and Docking Studies” (ACS Med Chem Lett, 2020)
